Experiment [1] in a line: inhibitors of TNFa-induced NFkB p65 translocation, primary screen, imaging, HUVEC, MLSMR starter and 10KST1 sets (AID 438;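 active = inhibition above 20% together with a positive visual image hit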;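 note: compound added about 3h40 before a 20 min TNFalpha stimulation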;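 for inhibition: signal is the nuclear over cytoplasmic p65 intensity ratio per well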). The conditions noted are these: HUVEC TNFa-induced p65 nuclear translocation; cell count: measured here: nuclei count (cytotoxicity indicator), at 2.08 µM; inhibition: at 2 µM, stronger effect = higher value, 0% TNFa-plus-vehicle, 100% no-TNFa wells.
The nature of experiment [2]: reduction of polyQ htt aggregates in cells – imaging, exon1htt(103Q)mCFP cells, high-content imaging, primary screen (AID 483;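 active = visual image review flags a hit and inhibition of aggregation exceeds 20%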;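 note: compound exposure lasted 3 days before fixation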;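 for nuclei count: percent of the per-plate median nuclei count of sample wells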). The note with it: exon1htt(103Q)mCFP cell line, aggregate imaging, at 2 µM; inhibition of aggregation: stronger effect = higher value; nuclei count: measured here: cell count, toxicity.
The nature of experiment [3]: endothelial E-selectin expression blockers – imaging, HUVEC, immunofluorescence, MLSMR starter and 10KST1 sets, primary screen (AID 487;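 active = visually confirmed hit in the image check and inhibition above 20%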;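 for inhibition: signal is fraction of cell area covered by stained E-selectin grains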;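 for nuclei count: 100% = median nuclei count of all wells on the same plate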). The note with it: HUVEC TNFalpha-induced E-selectin immunofluorescence imaging, at 2 µM; inhibition: stronger effect = higher value; nuclei count: measured here: cell number, toxicity.
Experiment [4] has as its target Voltage-gated potassium channel subunit beta-2 (Rattus norvegicus) (UniProt P62483). Nature of the experiment: inhibitors of rat Kvbeta2 reductase activity – biochemical, NADPH fluorescence, primary screen (AID 622;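 active = fluorescence slope higher than the sample average by over 3 SD, cut at about -0.22 in these data, passing the limit was not always enough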;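 note: slope of raw intensity against log time taken from 70 to 1610 s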). The conditions noted are these: recombinant KvBeta, 4-cyanobenzaldehyde reduction, at 10 µM, stronger effect = higher value.
Experiment [5] shares this target. Nature of the experiment: enhancers of rat Kvbeta2 NADPH turnover – biochemical, NADPH fluorescence, primary screen (AID 623;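 active = NADPH fluorescence slope more negative than the mean of all samples by about 3 SD, 99.7% confidence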;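 note: fluorescence intensity change per second fitted from 20 to 320 s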). The conditions noted are these: Recombinant KvBeta, NADPH fluorescence decrease slope, 10 min; at 10 µM; stronger effect = lower value.
Experiment [6] concerns the target Muscarinic acetylcholine receptor M4 (Homo sapiens) (UniProt P08173). Nature of the experiment: M4-linked GIRK flux change, two-sided – cell-based, HEK293 M4/GIRK, thallium flux, BTC-AM, M4 allosteric agonist project, primary screen (AID 625;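 active = fluorescence slope after compound addition differing from the mean of all tested samples at 99.7% confidence, mostly higher but some lower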;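 note: thallium influx through GIRK channels coupled to M4 in HEK293 cells with BTC-AM dye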). The conditions noted are these: at 10 µM, actives lie on both sides. Put shortly: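 Material: HEK293 cells with M4 receptor and GIRK channels; Times: cells overnight at 37 °C, BTC-AM loading 1 h, reads 2 min total; Technique: kinetic BTC-AM fluorescence sampled at 1 Hz, 10 s pre-addition baseline; Read-out basis: slope over 15–24 s of trace normalized to starting intensity; Controls: carbachol positive, DMSO negative.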

Experiment [7] can be described thus: blockers of RIG-like receptor reporter activation – cell-based, Sendai virus stimulus, luciferase, 10K MLSCN set, TLR/RLR signaling modifier project, primary screen (AID 602276).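 Note: firefly luciferase from ISG56 promoter only with Renilla not read in this screen; 0% = Sendai virus plus DMSO and 100% = medium plus DMSO without virus.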 The conditions noted are these: HEK293 RL24 IRF3 luciferase reporter, at 10 µM, stronger effect = higher value. For orientation: In a reporter assay the amount or activity of a reporter protein is the signal.

Experiment [8] is described as follows: TLR3 IRF3 reporter activation blockers – cell-based, poly I:C stimulus, luciferase, 10K MLSCN set, primary screen (AID 602277;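 active = inhibition of the reporter signal at or above 50%; inactive = inhibition below 50%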). The conditions noted are these: HEK293-TLR3 RL24 IRF3 luciferase reporter, at 10 µM, stronger effect = higher value.

Molecules are shown by their SMILES. Calls of active or inactive are those of the source.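 Rule for the calls, unless noted: active = inhibition at or above 50% at 10 µM; inactive = inhibition below 50%.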

Voltage-gated potassium channel subunit beta-2 (Rattus norvegicus), sequence (P62483 whole entry, looked up): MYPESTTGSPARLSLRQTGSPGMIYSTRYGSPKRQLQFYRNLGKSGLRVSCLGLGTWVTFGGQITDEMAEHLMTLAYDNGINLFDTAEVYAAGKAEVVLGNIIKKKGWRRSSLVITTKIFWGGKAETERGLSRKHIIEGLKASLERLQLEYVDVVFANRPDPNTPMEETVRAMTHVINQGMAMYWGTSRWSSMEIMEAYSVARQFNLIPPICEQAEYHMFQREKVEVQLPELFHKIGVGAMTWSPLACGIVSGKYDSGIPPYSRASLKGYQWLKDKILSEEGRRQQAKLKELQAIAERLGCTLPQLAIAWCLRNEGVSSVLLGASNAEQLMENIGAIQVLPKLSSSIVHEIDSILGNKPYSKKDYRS
Muscarinic acetylcholine receptor M4 (Homo sapiens), sequence (P08173 whole entry, looked up): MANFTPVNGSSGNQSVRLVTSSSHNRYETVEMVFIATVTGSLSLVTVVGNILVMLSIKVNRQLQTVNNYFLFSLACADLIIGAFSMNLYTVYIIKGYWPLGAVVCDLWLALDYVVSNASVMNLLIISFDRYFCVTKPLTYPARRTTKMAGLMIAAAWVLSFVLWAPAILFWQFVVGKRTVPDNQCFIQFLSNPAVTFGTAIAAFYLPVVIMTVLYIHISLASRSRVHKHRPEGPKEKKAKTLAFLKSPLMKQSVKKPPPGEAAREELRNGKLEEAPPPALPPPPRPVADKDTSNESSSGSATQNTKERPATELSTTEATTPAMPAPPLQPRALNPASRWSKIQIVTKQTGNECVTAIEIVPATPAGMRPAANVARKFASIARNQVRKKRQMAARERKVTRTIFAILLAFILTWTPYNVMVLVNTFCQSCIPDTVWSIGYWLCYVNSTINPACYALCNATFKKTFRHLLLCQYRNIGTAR

In general, inhibition refers to the relative decrease from the control value, in per cent. Turning to `N#Cc1c(N2C(=O)C3C4C=CC(C4)C3C2=O)sc2c1CCC2` (centres undefined), the cell count in experiment [1] is 493. Moreover, the inhibition in experiment [1] was -24.7% (inactive); in experiment [3], -17.4% (inactive); in experiment [7], 14.5% (inactive); in experiment [8], 18.6% (inactive). The inhibition of aggregation in experiment [2] is -12.7% (inactive). For the same compound, the nuclei count in experiment [2] is 92.9%; in experiment [3], 96.7%. For the same compound, the fluorescence slope in experiment [4] was -0.417 (inactive); in experiment [6], 0.00524 (inactive). In experiment [5], the NADPH fluorescence slope was -5.2e-05 (inactive).
As for `CCOC(=O)c1sc(NS(=O)(=O)c2ccc(NC(C)=O)cc2)nc1C`, the cell count in experiment [1] amounted to 701. For the same compound, the inhibition in experiment [1] was -3.5% (inactive); in experiment [3], 1% (inactive); in experiment [7] it was 11.5% (inactive); in experiment [8] it was 19.8% (inactive). Besides, in experiment [2], the inhibition of aggregation was -10.1% (inactive). Also, the nuclei count amounted to 99.8% in experiment [2] and 94.9% in experiment [3]. The values for the fluorescence slope in experiment [4] and in experiment [6] were -0.448 (inactive) and 0.00462 (inactive), respectively. In addition, in experiment [5], the NADPH fluorescence slope is 1.6e-05 (inactive).
`COc1cc2[nH]c(=O)n(CCCCCC(=O)N3CCN(c4ccccn4)CC3)c(=O)c2cc1OC`: the cell count in experiment [1] is 195. Moreover, the inhibition in experiment [1] was 17.8% (inactive); in experiment [3], 28.9% (inactive); in experiment [7], 19.6% (inactive); in experiment [8], -1.9% (inactive). The inhibition of aggregation in experiment [2] is 6% (inactive). The nuclei count was 100% in experiment [2] and 92.1% in experiment [3]. The fluorescence slope in experiment [4] was -0.216 (inactive); in experiment [6] it was 0.00687 (inactive). Besides, the NADPH fluorescence slope in experiment [5] is -2.4e-05 (inactive).
`COc1cccc(CNC(=O)C2CCN(c3cnccn3)CC2)c1`: in experiment [1], the cell count turned out to be 399. For the same compound, the inhibition was -8.4% (inactive) in experiment [1], -82.7% (inactive) in experiment [3], 18.8% (inactive) in experiment [7] and 18.1% (inactive) in experiment [8]. For the same compound, in experiment [2], the inhibition of aggregation is 17.9% (inactive). Moreover, the nuclei count in experiment [2] amounted to 98.8%; in experiment [3], 86.8%. Besides, the values for the fluorescence slope in experiment [4] and in experiment [6] were -0.548 (inactive) and 0.00424 (inactive), respectively. In experiment [5], the NADPH fluorescence slope is 5.8e-06 (inactive).
`COCCn1c(=O)[nH]c2cc(C(=O)N3CCN(c4ccccc4OC)CC3)ccc2c1=O`: the cell count in experiment [1] was found to be 806. Further, the inhibition is -7.9% (inactive) in experiment [1], -28.7% (inactive) in experiment [3], 10.5% (inactive) in experiment [7] and 12.4% (inactive) in experiment [8]. Moreover, the inhibition of aggregation in experiment [2] is 5.5% (inactive). The nuclei count came out at 102% in experiment [2] and 117% in experiment [3]. For the same compound, the fluorescence slope in experiment [4] is -0.44 (inactive); in experiment [6], 0.00559 (inactive). In experiment [5], the NADPH fluorescence slope was 9.4e-06 (inactive).
In the case of `CCOC(=O)c1sc(NC(=O)CNC(=O)Cn2cnc3sc(C)c(C)c3c2=O)nc1C`, the cell count in experiment [1] is 260. The inhibition in experiment [1] was 12.2% (inactive); in experiment [3], -61.8% (inactive); in experiment [7] it was 16.7% (inactive); in experiment [8] it was 24.7% (inactive). Further, in experiment [2], the inhibition of aggregation was -12.7% (inactive). Also, the figures for the nuclei count in experiment [2] and in experiment [3] were 112% and 109%, respectively. Further, the results for the fluorescence slope in experiment [4] and in experiment [6] were -0.565 (inactive) and 0.00606 (inactive), respectively. In addition, the NADPH fluorescence slope in experiment [5] was -1.6e-06 (inactive).
Turning to `COc1cccc(S(=O)(=O)Nc2cccnc2)c1`, the cell count in experiment [1] worked out at 625. Further, the inhibition is -15.2% (inactive) in experiment [1], -20.1% (inactive) in experiment [3], 5.36% (inactive) in experiment [7] and -3.49% (inactive) in experiment [8]. In experiment [2], the inhibition of aggregation was -31.5% (inactive). Further, the nuclei count in experiment [2] came to 119%; in experiment [3], 96.4%. Moreover, the fluorescence slope is -0.552 (inactive) in experiment [4] and 0.00542 (inactive) in experiment [6]. The NADPH fluorescence slope in experiment [5] is 3.5e-05 (inactive).
Take `O=C(CCn1c(=O)c2sccc2n(CC(=O)NCc2ccco2)c1=O)NCc1ccccc1`: the cell count in experiment [1] is 331. For the same compound, the inhibition in experiment [1] is -2.4% (inactive); in experiment [3], -60% (inactive); in experiment [7], -3.97% (inactive); in experiment [8] it was -0.766% (inactive). Further, in experiment [2], the inhibition of aggregation is 0% (inactive). The nuclei count in experiment [2] turned out to be 100%; in experiment [3] it was 111%. Also, the fluorescence slope in experiment [4] was -0.566 (inactive); in experiment [6] it was 0.00667 (inactive). The NADPH fluorescence slope in experiment [5] is -8.5e-05 (inactive).
Consider `CC(C)(C)n1ncc2c(=O)n(CC(=O)c3ccccc3)cnc21`, for which the cell count in experiment [1] amounted to 473. Moreover, the inhibition in experiment [1] was -1% (inactive); in experiment [3], 22.9% (inactive); in experiment [7] it was -21.3% (inactive); in experiment [8] it was -59.6% (inactive). The inhibition of aggregation in experiment [2] was -4.1% (inactive). The nuclei count in experiment [2] is 126%; in experiment [3], 105%. Further, the fluorescence slope in experiment [4] was -0.534 (inactive); in experiment [6], 0.00534 (inactive). For the same compound, the NADPH fluorescence slope in experiment [5] is -2.2e-05 (inactive).
`Cc1ccc(S(=O)(=O)N(CC(=O)N2CCOCC2)CC(=O)N2CCOCC2)cc1`: in experiment [1], the cell count is 676. In addition, the inhibition is -9% (inactive) in experiment [1], -163% (inactive) in experiment [3], 13% (inactive) in experiment [7] and 27.1% (inactive) in experiment [8]. The inhibition of aggregation in experiment [2] was -5.6% (inactive). For the same compound, the nuclei count came to 108% in experiment [2] and 106% in experiment [3]. Moreover, the fluorescence slope in experiment [4] was -0.486 (inactive); in experiment [6], 0.00519 (inactive). In addition, the NADPH fluorescence slope in experiment [5] is -1.3e-05 (inactive).
Consider `c1ccc(-c2noc(-c3cccnc3)n2)nc1`, for which the cell count in experiment [1] is 359. Moreover, the inhibition was -2.1% (inactive) in experiment [1], -85.3% (inactive) in experiment [3], 0.927% (inactive) in experiment [7] and -38.1% (inactive) in experiment [8]. For the same compound, the inhibition of aggregation in experiment [2] was 0.3% (inactive). The nuclei count in experiment [2] came out at 102%; in experiment [3], 96.9%. Besides, the results for the fluorescence slope in experiment [4] and in experiment [6] were -0.575 (inactive) and 0.00712 (inactive), respectively. Besides, the NADPH fluorescence slope in experiment [5] was -4.4e-05 (inactive).
For the compound `COc1ccc(N2CCN(C(=O)CSc3ncnc4c3cnn4-c3ccccc3C)CC2)cc1`, the cell count in experiment [1] worked out at 543. The inhibition in experiment [1] was 2.1% (inactive); in experiment [3], -60.3% (inactive); in experiment [7], 10.5% (inactive); in experiment [8], 15.1% (inactive). Also, the inhibition of aggregation in experiment [2] is -6.1% (inactive). For the same compound, the values for the nuclei count in experiment [2] and in experiment [3] were 120% and 159%, respectively. Moreover, the fluorescence slope in experiment [4] was -0.506 (inactive); in experiment [6], 0.0046 (inactive). Further, in experiment [5], the NADPH fluorescence slope was -3.3e-06 (inactive).
For the compound `O=C(O)c1oc2ccccc2c1-n1cccc1`, the cell count in experiment [1] was 436. Further, the inhibition in experiment [1] was 13.8% (inactive); in experiment [3] it was -0.2% (inactive); in experiment [7], 10.5% (inactive); in experiment [8] it was 26% (inactive). Further, the inhibition of aggregation in experiment [2] was 10.7% (inactive). Moreover, the nuclei count in experiment [2] stood at 110%; in experiment [3] it was 112%. Further, the figures for the fluorescence slope in experiment [4] and in experiment [6] were -0.531 (inactive) and 0.00514 (inactive), respectively. The NADPH fluorescence slope in experiment [5] is -1.3e-05 (inactive).
Regarding `CCN(CCO)C1CC(=O)N(c2ccccc2C)C1=O` (centres undefined), the cell count in experiment [1] was determined as 486. Also, the inhibition was 7.7% (inactive) in experiment [1], -126% (inactive) in experiment [3], 4.48% (inactive) in experiment [7] and 13% (inactive) in experiment [8]. Moreover, the inhibition of aggregation in experiment [2] is 12.4% (inactive). Also, the figures for the nuclei count in experiment [2] and in experiment [3] were 104% and 145%, respectively. The fluorescence slope is -0.321 (inactive) in experiment [4] and 0.00663 (inactive) in experiment [6]. For the same compound, the NADPH fluorescence slope in experiment [5] is -3.6e-05 (inactive).

(Values after PubChem BioAssay.)
